Calls of active or inactive are those of the source. The rule behind the calls is not given here.
Experiments:
[1] = biological target: T1, Mineralocorticoid receptor (Homo sapiens, UniProt P08235); test: Displacement of tetramethylrhodamine-labeled Dexamethasone from human recombinant mineralocorticoid receptor expressed in baculovirus infected insect cells by fluorescence polarization assay
T1 sequence (P08235 whole entry): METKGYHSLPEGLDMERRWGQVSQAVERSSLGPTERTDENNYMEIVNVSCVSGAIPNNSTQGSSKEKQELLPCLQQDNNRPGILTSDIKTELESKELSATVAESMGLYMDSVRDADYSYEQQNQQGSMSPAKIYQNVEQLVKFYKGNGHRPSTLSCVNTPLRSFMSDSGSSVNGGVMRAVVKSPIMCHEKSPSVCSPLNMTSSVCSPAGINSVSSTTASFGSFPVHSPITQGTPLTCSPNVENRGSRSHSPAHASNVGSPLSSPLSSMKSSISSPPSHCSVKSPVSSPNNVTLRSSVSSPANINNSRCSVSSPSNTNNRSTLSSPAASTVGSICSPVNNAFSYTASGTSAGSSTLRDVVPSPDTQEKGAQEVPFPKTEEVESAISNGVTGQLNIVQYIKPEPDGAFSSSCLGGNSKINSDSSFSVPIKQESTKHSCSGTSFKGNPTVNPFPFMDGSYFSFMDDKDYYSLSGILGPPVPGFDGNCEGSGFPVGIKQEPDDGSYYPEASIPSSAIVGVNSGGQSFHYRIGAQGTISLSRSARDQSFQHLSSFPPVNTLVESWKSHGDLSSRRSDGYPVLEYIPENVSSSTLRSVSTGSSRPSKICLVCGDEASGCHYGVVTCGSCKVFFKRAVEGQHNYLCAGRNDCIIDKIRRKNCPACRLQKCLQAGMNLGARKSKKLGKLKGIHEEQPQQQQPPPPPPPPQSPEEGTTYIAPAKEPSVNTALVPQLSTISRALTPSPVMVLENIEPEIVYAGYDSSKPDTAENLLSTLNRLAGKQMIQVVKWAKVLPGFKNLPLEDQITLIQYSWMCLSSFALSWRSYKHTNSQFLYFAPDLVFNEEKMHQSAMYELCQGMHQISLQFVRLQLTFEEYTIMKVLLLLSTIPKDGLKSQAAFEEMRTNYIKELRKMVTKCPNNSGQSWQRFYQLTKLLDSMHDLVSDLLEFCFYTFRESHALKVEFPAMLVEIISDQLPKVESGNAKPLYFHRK
In short: (§1)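 Fluorescence polarization competition assays with recombinant human receptors in lysates of baculovirus-infected insect cells. Reactions contained 1% DMSO and ran 1 h at room temperature.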

Glucocorticoid receptor [2] = biological target: T2, Glucocorticoid receptor (Homo sapiens, UniProt P04150); test: Transactivation activity of glucocorticoid receptor in HFF assessed as induction of aromatase activity by measuring beta-estradiol activity after 18 to 24 hrs by ELISA
T2 sequence (P04150 whole entry): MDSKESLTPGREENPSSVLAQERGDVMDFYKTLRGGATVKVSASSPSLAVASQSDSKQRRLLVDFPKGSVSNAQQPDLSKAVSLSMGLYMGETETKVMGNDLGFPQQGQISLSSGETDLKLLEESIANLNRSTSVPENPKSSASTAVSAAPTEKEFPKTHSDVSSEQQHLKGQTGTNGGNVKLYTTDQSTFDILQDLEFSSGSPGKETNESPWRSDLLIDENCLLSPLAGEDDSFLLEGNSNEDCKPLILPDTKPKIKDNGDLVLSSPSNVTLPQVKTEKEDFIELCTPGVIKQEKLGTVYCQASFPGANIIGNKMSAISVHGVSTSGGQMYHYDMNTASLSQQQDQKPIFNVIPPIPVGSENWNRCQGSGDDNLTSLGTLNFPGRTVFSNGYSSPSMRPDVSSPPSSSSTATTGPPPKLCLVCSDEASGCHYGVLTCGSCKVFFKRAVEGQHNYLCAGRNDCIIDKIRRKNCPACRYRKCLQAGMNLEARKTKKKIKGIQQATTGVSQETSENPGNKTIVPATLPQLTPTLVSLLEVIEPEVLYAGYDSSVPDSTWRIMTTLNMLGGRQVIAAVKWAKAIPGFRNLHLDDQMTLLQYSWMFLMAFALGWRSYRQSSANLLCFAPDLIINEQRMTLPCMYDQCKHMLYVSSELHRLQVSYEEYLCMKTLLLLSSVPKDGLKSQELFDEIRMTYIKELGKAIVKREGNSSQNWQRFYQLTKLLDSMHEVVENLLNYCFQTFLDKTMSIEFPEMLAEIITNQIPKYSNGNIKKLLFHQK

[3] = biological target: T3, Glucocorticoid receptor (Homo sapiens) (UniProt P04150); test: Agonist activity at glucocorticoid receptor in human HeLa cells transfected with luciferase gene linked to MMTV promoter assessed as luciferase transactivation activity relative to Dexamethasone; type: functional, cell-based
T3 sequence (whole entry): T2 sequence (P04150 whole entry)
In short: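 HeLa cells stably carrying an MMTV-luciferase construct were exposed to compound for 6 h at 37 °C, 5% CO2. Cells were then lysed and luminescence read with a Steady-Glo reagent. EC50 and % maximal efficacy were reported.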

[4] = biological target: T3, Glucocorticoid receptor (Homo sapiens); test: Transactivation activity of glucocorticoid receptor in HFF assessed as induction of aromatase activity by measuring beta-estradiol activity after 18 to 24 hrs by ELISA relative to Dexamethasone
[5] = biological target: T3, Glucocorticoid receptor (Homo sapiens); test: Agonist activity at glucocorticoid receptor in HFF assessed as inhibition of IL1-induced IL-6 production after 18 to 24 hrs relative to Dexamethasone; type: functional
In short: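 Human foreskin fibroblasts stimulated with IL-1 (1 ng/mL) in the presence of test compound, incubated at 37 °C for 18–24 h. IL-6 in the culture medium was quantified by electrochemiluminescence, DELFIA or ELISA. IC50 and % maximal efficacy were reported.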

Glucocorticoid receptor [6] = biological target: T2, Glucocorticoid receptor; test: Agonist activity at glucocorticoid receptor in HFF assessed as inhibition of IL1-induced IL-6 production after 18 to 24 hrs; type: functional
Glucocorticoid receptor [7] = biological target: T2, Glucocorticoid receptor; test: Displacement of tetramethylrhodamine-labeled Dexamethasone from human recombinant glucocorticoid receptor expressed in baculovirus infected insect cells by fluorescence polarization assay
Progesterone receptor = biological target: T4, Progesterone receptor (Homo sapiens, UniProt P06401); test: Displacement of tetramethylrhodamine-labeled RU-486 from human recombinant progesterone receptor expressed in baculovirus infected insect cells by fluorescence polarization assay; in short: as §1
T4 sequence (P06401 whole entry): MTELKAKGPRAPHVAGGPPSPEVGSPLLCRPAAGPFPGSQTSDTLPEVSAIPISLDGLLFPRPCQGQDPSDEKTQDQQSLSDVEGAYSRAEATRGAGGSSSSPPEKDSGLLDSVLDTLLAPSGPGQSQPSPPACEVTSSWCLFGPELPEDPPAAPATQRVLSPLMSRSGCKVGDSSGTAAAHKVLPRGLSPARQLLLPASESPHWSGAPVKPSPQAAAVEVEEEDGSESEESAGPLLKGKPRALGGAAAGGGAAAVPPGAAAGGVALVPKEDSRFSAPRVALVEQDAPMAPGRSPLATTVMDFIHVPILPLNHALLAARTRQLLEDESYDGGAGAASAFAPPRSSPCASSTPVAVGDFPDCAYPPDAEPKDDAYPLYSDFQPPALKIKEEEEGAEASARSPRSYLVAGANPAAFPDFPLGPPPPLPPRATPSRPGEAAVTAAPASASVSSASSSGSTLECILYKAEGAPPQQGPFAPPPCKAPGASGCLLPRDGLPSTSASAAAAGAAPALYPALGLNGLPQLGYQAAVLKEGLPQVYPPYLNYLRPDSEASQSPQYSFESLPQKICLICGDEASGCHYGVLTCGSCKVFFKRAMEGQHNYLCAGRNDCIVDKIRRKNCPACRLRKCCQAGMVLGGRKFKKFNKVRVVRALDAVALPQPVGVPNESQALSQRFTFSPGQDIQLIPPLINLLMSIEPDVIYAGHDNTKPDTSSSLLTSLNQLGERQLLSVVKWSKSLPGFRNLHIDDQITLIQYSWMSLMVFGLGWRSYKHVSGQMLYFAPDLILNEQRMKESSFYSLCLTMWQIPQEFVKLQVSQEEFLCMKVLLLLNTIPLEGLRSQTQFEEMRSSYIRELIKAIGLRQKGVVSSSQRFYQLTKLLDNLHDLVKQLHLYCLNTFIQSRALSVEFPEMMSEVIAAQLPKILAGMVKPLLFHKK

Glucocorticoid receptor [8] = biological target: T2, Glucocorticoid receptor; test: Agonist activity at glucocorticoid receptor in human HeLa cells transfected with luciferase gene linked to MMTV promoter assessed as luciferase transactivation activity; type: functional, cell-based
Mus musculus [9] = test: Antiinflammatory activity in po dosed mouse plasma assessed as inhibition of LPS-induced TNFalpha production administered 1 hr before LPS challenge measured after 1 hr; type: functional
In short: (§2)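 Mice received compound orally in Cremophor RH 1 h before LPS challenge. Plasma TNF-α was measured 1 h after challenge. n = 8 per group; doses were 3 and 10 mg/kg.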

Mus musculus [10] = test: Antiinflammatory activity in mouse plasma assessed as inhibition of LPS-induced TNFalpha production at 10 mg/kg, po administered 1 hr before LPS challenge measured after 1 hr; type: functional; in short: as §2
Homo sapiens [11] = organism: Homo sapiens; test: Selectivity ratio of IC50 for human recombinant glucocorticoid receptor to IC50 for human recombinant progesterone receptor
Homo sapiens [12] = organism: Homo sapiens; test: Selectivity ratio of IC50 for human recombinant glucocorticoid receptor to IC50 for human recombinant mineralocorticoid receptor
Mus musculus [13] = test: Antiinflammatory activity in mouse plasma assessed as inhibition of LPS-induced TNFalpha production at 3 mg/kg, po administered 1 hr before LPS challenge measured after 1 hr; type: functional; in short: as §2

Row | IC50 [1] [µM] | EC50 (Glucocorticoid receptor [2]; read-out: EC50) [µM] | Efficacy [3] [%] | Efficacy [4] [%] | Efficacy [5] [%] | IC50 (Glucocorticoid receptor [6]) [µM] | IC50 (Glucocorticoid receptor [7]) [µM] | IC50 (Progesterone receptor) [µM] | EC50 (Glucocorticoid receptor [8]) [µM] | Ratio IC50 (Homo sapiens [11]) | EC50 (Glucocorticoid receptor [2]) | Ratio IC50 (Homo sapiens [12]) | SMILES | ED50 (Mus musculus [9]) [mg/kg] | inhibition in vivo at 10 mg/kg (Mus musculus [10]) [%] | inhibition (Mus musculus [13]) | inhibition in vivo at 3 mg/kg (Mus musculus [13]) [%]
1 | 0.045 | 0.006 | 10 | 71 | 90 | 0.003 | 0.001 | 0.155 | 0.036 | – | – | – | COc1ccc(F)cc1C(C)(C)C[C@@](O)(Cc1cc2cc(C#N)ccc2[nH]1)C(F)(F)F | – | – | – | –
2 | – | – | – | – | – | – | – | – | – | – | – | – | CC(C)(C[C@@](O)(Cc1cc2ccccc2[nH]1)C(F)(F)F)c1cc(Br)cc2c1OCC2 | < 10 | 61 | – | –
3 | 0.225 | 0.021 | – | 91 | 91 | 0.008 | 0.005 | 0.44 | – | 90 | – | – | COc1ccc(F)cc1C(C)(C)CC(O)(Cc1cc2c(C#N)cccc2[nH]1)C(F)(F)F (racemic) | – | – | – | –
4 | 0.79 | – | – | 49 | 90 | 0.088 | 0.028 | 1 | – | 30 | Not Active | – | CCc1cccc2[nH]c(CC(O)(CC(C)(C)c3cc(F)ccc3OC)C(F)(F)F)cc12 (racemic) | – | – | – | –
5 | 0.415 | 0.028 | – | 81 | 89 | 0.011 | 0.008 | 0.815 | – | 100 | – | 50 | COc1ccc(F)cc1C(C)(C)CC(O)(Cc1cc2cc(C#N)ccc2[nH]1)C(F)(F)F (racemic) | – | – | – | –
6 | 0.435 | 0.113 | – | 98 | 91 | 0.014 | 0.014 | 0.395 | – | 30 | – | 30 | COc1ccc(F)cc1C(C)(C)CC(O)(Cc1cc2ccc(C#N)cc2[nH]1)C(F)(F)F (racemic) | – | – | – | –
7 | 0.405 | 0.356 | – | 55 | 65 | 0.104 | 0.015 | 0.71 | – | 50 | – | – | CC(C)(CC(O)(Cc1cc2ccccc2[nH]1)C(F)(F)F)c1cc(C#N)cc2c1OCC2 (racemic) | – | – | – | –
8 | 0.61 | – | 20 | – | 84 | 0.1 | 0.006 | > 2 | > 2 | > 300 | – | 100 | CC(C)(CC(O)(Cc1cc2ccccc2[nH]1)C(F)(F)F)c1cc(S(C)(=O)=O)cc2c1OCC2 (racemic) | – | – | – | –
9 | 1.45 | 0.08 | 4 | 63 | 85 | 0.049 | 0.005 | > 2 | > 2 | – | – | – | CC(C)(CC(O)(Cc1cc2cc(C#N)ccc2[nH]1)C(F)(F)F)c1cc(S(C)(=O)=O)cc2c1OCC2 (racemic) | < 10 | 77 | inactive | –
10 | 0.43 | 0.125 | 10 | 98 | 89 | 0.039 | 0.005 | > 2 | > 2 | – | – | – | CC(C)(CC(O)(Cc1cc2ccc(C#N)cc2[nH]1)C(F)(F)F)c1cc(S(C)(=O)=O)cc2c1OCC2 (racemic) | < 10 | 66 | – | 66
